Measurements from ChEMBL document CHEMBL1125690, “Quinazoline antifolate thymidylate synthase inhibitors: heterocyclic benzoyl ring modifications” (J Med Chem, 1991).

Key:
L1210 = experiment: In vitro inhibition of L1210 cell growth in culture.; assay type: functional, cell-based; settings: Mus musculus
Method in brief: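 L1210 mouse leukaemia cells grown in culture. The value reported is the IC50 for inhibition of cell growth.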

Thymidylate synthase = Thymidylate synthase (Mus musculus, UniProt P07607); experiment: In vitro inhibition of partially purified L1210 thymidylate synthase (TS).
Chain of Thymidylate synthase (P07607 whole entry): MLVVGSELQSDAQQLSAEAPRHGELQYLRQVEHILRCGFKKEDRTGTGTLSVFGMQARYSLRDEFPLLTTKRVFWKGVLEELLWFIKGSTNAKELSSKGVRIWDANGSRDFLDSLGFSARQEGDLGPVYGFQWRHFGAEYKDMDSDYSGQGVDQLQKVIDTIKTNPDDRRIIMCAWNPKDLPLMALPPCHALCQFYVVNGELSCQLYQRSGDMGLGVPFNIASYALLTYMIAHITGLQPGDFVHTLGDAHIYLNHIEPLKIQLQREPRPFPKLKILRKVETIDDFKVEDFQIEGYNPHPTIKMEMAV

Row | SMILES | IC50 (L1210) [nM] | IC50 (Thymidylate synthase) [nM]
1 | C=CCN(Cc1ccc2nc(C)nc(O)c2c1)c1cnc(C(=O)N[C@H](CCC(=O)O)C(=O)O)s1 | 13 | 1070
2 | Cc1nc2ccc(CN(C)c3ccc(C(=O)N[C@@H](CCC(=O)O)C(=O)O)cn3)cc2c(=O)[nH]1 | 1600 | 4250
3 | Cc1nc(O)c2cc(CN(C)c3ccc(C(=O)N[C@H](CCC(=O)O)C(=O)O)s3)ccc2n1 | 7 | 
4 | Cc1nc(O)c2cc(CN(CCO)c3ccc(C(=O)N[C@H](CCC(=O)O)C(=O)O)s3)ccc2n1 | 100 | 1200
5 | CCN(Cc1ccc2nc(CO)nc(O)c2c1)c1ccc(C(=O)N[C@H](CCC(=O)O)C(=O)O)s1 | 2700 | 1030
6 | Cc1nc(O)c2cc(CNc3ccc(C(=O)N[C@H](CCC(=O)O)C(=O)O)s3)ccc2n1 | 3000 | 24800
7 | C=CCN(Cc1ccc2nc(C)nc(O)c2c1)c1ccc(C(=O)N[C@H](CCC(=O)O)C(=O)O)s1 | 58 | 1680
8 | Cc1nc(O)c2cc(CN(CCCO)c3cnc(C(=O)N[C@H](CCC(=O)O)C(=O)O)s3)ccc2n1 | 60 | 1740
9 | C#CCN(Cc1ccc2nc(C)[nH]c(=O)c2c1)c1ccc(C(=O)N[C@@H](CCC(=O)O)C(=O)O)nc1 | 60 | 40
10 | Cc1nc(O)c2cc(CN(CCCO)c3ccc(C(=O)N[C@H](CCC(=O)O)C(=O)O)s3)ccc2n1 | 3000 | 3360
11 | Cc1nc2ccc(CN(C)c3cnc(C(=O)N[C@@H](CCC(=O)O)C(=O)O)nc3)cc2c(=O)[nH]1 | 1400 | 2340
12 | Cc1nc(O)c2cc(CNc3cnc(C(=O)N[C@H](CCC(=O)O)C(=O)O)s3)ccc2n1 | 280 | 7120
13 | Cc1nc(O)c2cc(CN(CC#N)c3ccc(C(=O)N[C@H](CCC(=O)O)C(=O)O)s3)ccc2n1 | 200 | 3080
14 | CN(Cc1ccc2nc(CF)nc(O)c2c1)c1ccc(C(=O)N[C@H](CCC(=O)O)C(=O)O)s1 | 16 | 1360
15 | O=C(O)CC[C@@H](NC(=O)c1ccc(N(CCF)Cc2ccc3nc(CF)nc(O)c3c2)s1)C(=O)O | 670 | 1070
16 | CCN(Cc1ccc2nc(C)nc(O)c2c1)c1nnc(C(=O)N[C@H](CCC(=O)O)C(=O)O)s1 | 2400 | 940
17 | CN(Cc1ccc2nc(CO)nc(O)c2c1)c1ccc(C(=O)N[C@H](CCC(=O)O)C(=O)O)s1 | 780 | 1360
18 | CCCN(Cc1ccc2nc(C)nc(O)c2c1)c1ccc(C(=O)N[C@H](CCC(=O)O)C(=O)O)s1 | 400 | 1850

Other lines, results leading:

Row | IC50 (L1210) [nM] | IC50 (Thymidylate synthase) [nM] | SMILES
19 | 60 | 440 | C#CCN(Cc1ccc2nc(C)nc(O)c2c1)c1ccc(C(=O)N[C@H](CCC(=O)O)C(=O)O)s1
20 |  | 260 | CCN(Cc1ccc2nc(C)[nH]c(=O)c2c1)c1ccc(C(=O)N[C@@H](CCC(=O)O)C(=O)O)cc1
21 |  | 250 | Cc1nc2ccc(CN(C)c3ccc(C(=O)N[C@@H](CCC(=O)O)C(=O)O)cc3)cc2c(=O)[nH]1
22 | 20 | 190 | Cc1nc(O)c2cc(CN(CCF)c3cnc(C(=O)N[C@H](CCC(=O)O)C(=O)O)s3)ccc2n1
23 | 8 | 230 | C#CCN(Cc1ccc2nc(C)nc(O)c2c1)c1cnc(C(=O)N[C@H](CCC(=O)O)C(=O)O)s1
24 | 20 | 420 | Cc1nc(O)c2cc(CN(CCO)c3cnc(C(=O)N[C@H](CCC(=O)O)C(=O)O)s3)ccc2n1
25 | 160 | 350 | Cc1nc2ccc(CN(C)c3ccc(C(=O)N[C@@H](CCC(=O)O)C(=O)O)nc3)cc2c(=O)[nH]1
26 | 130 | 760 | C=CCN(Cc1ccc2nc(C)[nH]c(=O)c2c1)c1ccc(C(=O)N[C@@H](CCC(=O)O)C(=O)O)nc1
27 | 140 | 160 | Cc1nc2ccc(CN(CCF)c3ccc(C(=O)N[C@@H](CCC(=O)O)C(=O)O)nc3)cc2c(=O)[nH]1
28 | 6 | 420 | Cc1nc(O)c2cc(CN(C)c3cnc(C(=O)N[C@H](CCC(=O)O)C(=O)O)s3)ccc2n1
29 | 100 | 220 | CCN(Cc1ccc2nc(CF)nc(O)c2c1)c1cnc(C(=O)N[C@H](CCC(=O)O)C(=O)O)s1
30 | 300 | 490 | CN(Cc1ccc2nc(CO)nc(O)c2c1)c1cnc(C(=O)N[C@H](CCC(=O)O)C(=O)O)s1
31 | 8 | 230 | CCN(Cc1ccc2nc(C)nc(O)c2c1)c1cnc(C(=O)N[C@H](CCC(=O)O)C(=O)O)s1
32 | 640 | 150 | CCN(Cc1ccc2nc(C)[nH]c(=O)c2c1)c1ccc(C(=O)N[C@@H](CCC(=O)O)C(=O)O)nc1
33 | 110 | 930 | CCN(Cc1ccc2nc(CF)nc(O)c2c1)c1ccc(C(=O)N[C@H](CCC(=O)O)C(=O)O)s1
34 | 16 | 580 | CCN(Cc1ccc2nc(C)nc(O)c2c1)c1ccc(C(=O)N[C@H](CCC(=O)O)C(=O)O)s1
35 | 900 | 760 | CCN(Cc1ccc2nc(C)nc(O)c2c1)c1ncc(C(=O)N[C@H](CCC(=O)O)C(=O)O)s1
36 | 100 | 550 | Cc1nc(O)c2cc(CN(CCF)c3ccc(C(=O)N[C@H](CCC(=O)O)C(=O)O)s3)ccc2n1
